Values after ≈ are worked out from the molar mass of the structure shown.
Columns and labels:
Candida albicans [1] = test: Antifungal activity against Candida albicans ATCC 14053 after 48 hrs by broth microdilution method; format: functional; conditions: ATCC 14053, 48 h
Outline: (§1)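 Broth microdilution per NCCLS guidelines in MOPS-buffered RPMI 1640; starting inoculum 1-5 x 10^3 CFU/mL; plates incubated at 35 °C; MIC recorded after 48 h; fluconazole as reference; experiments repeated three times.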

[2] = Selectivity index, ratio of IC50 for human HeLa cells to MIC for metronidazole-susceptible Trichomonas vaginalis; format: toxicity; conditions: read-out: Selectivity Index
Trichomonas vaginalis [3] = test: Potency index, ratio of metronidazole MIC to test compound MIC for metronidazole-resistant Trichomonas vaginalis CDC085 ATCC 50143; format: functional
Candida albicans [4] = test: Antifungal activity against Candida albicans ATCC 66027 after 48 hrs by broth microdilution method; format: functional; conditions: ATCC 66027, 48 h; outline: as §1
Trichomonas vaginalis [5] = test: Antitrichomonas activity against metronidazole-susceptible Trichomonas vaginalis assessed as decrease in cell viability after 48 hrs by trypan blue exclusion method; format: functional
Trichomonas vaginalis [6] = test: Antitrichomonas activity against metronidazole-resistant Trichomonas vaginalis CDC085 ATCC 50143 assessed as decrease in cell viability after 48 hrs by trypan blue exclusion method; format: functional; conditions: CDC085 ATCC 50143, 48 h
[7] = test system: Trichophyton mentagrophytes; test: Antifungal activity against Trichophyton mentagrophytes after 48 hrs by broth microdilution method; format: functional; outline: as §1
[8] = Selectivity index, ratio of IC50 for human HeLa cells to MIC for metronidazole-resistant Trichomonas vaginalis CDC085 ATCC 50143; format: toxicity; conditions: read-out: Selectivity Index
Nakaseomyces glabratus = test: Antifungal activity against Candida glabrata ATCC 2001 after 48 hrs by broth microdilution method; format: functional; conditions: ATCC 2001, 48 h; outline: as §1
Cryptococcus neoformans = test: Antifungal activity against Cryptococcus neoformans after 48 hrs by broth microdilution method; format: functional; outline: as §1
Sporothrix schenckii = test: Antifungal activity against Sporothrix schenckii after 48 hrs by broth microdilution method; format: functional; outline: as §1
Candida albicans [9] = test: Antifungal activity against Candida albicans MTCC 183 after 48 hrs by broth microdilution method; format: functional; conditions: MTCC 183, 48 h; outline: as §1
HeLa = test: Cytotoxicity against human HeLa cells after 24 hrs by MTT assay; format: cell-based
Candida albicans [10] = test: Antifungal activity against Candida albicans patient isolate after 48 hrs by broth microdilution method; format: functional; outline: as §1
Candida albicans [11] = test: Antifungal activity against Candida albicans ATCC 10231 after 48 hrs by broth microdilution method; format: functional; conditions: ATCC 10231, 48 h; outline: as §1
Candida parapsilosis = test: Antifungal activity against Candida parapsilosis ATCC 22019 after 48 hrs by broth microdilution method; format: functional; conditions: Lodderomyces parapsilosis, ATCC 22019, 48 h; outline: as §1

| Structure (SMILES) | MIC (Candida albicans [1]) [µM] | selectivity ratio [2] | Ratio (Trichomonas vaginalis [3]) | MIC (Candida albicans [4]) [µM] | MIC (Trichomonas vaginalis [5]) [µM] | MIC (Trichomonas vaginalis [6]) [µM] | MIC [7] [µM] | selectivity ratio [8] | MIC (Nakaseomyces glabratus) [µM] | MIC (Cryptococcus neoformans) [µM] | MIC (Sporothrix schenckii) [µM] | MIC (Candida albicans [9]) [µM] | IC50 (HeLa) [mM] | MIC (Candida albicans [10]) [µM] | MIC (Candida albicans [11]) [µM] | MIC (Candida parapsilosis) [µM] |
| --- | --- | --- | --- | --- | --- | --- | --- | --- | --- | --- | --- | --- | --- | --- | --- | --- |
| CN(C)C(=S)SC(=S)N1CCN(C(=S)SCc2ccccc2)CC1 | 120 (≈ 50 µg/mL) | > 83 | 1.3 - 11.2 | 30 (≈ 12.5 µg/mL) | 60.1 (≈ 25 µg/mL) | 120 (≈ 50 µg/mL) | 60.1 (≈ 25 µg/mL) | > 41 | 120 (≈ 50 µg/mL) | 60.1 (≈ 25 µg/mL) | 60.1 (≈ 25 µg/mL) | 120 (≈ 50 µg/mL) | > 5 | 30 (≈ 12.5 µg/mL) | > 120 | 7.5 (≈ 3.12 µg/mL) |
| CN(C)C(=S)SC(=S)N1CCN(C(=S)SCCCC#N)CC1 | > 127 | > 79 | 1.3 - 11.2 | > 127 | 63.6 (≈ 25 µg/mL) | 127 (≈ 50 µg/mL) | 127 (≈ 50 µg/mL) | > 39 | > 127 | > 127 | 127 (≈ 50 µg/mL) | > 127 | > 5 | > 127 | > 127 | > 127 |
| CCCCN1CCN(C(=S)SC(=S)N(C)C)CC1 | 163 (≈ 49.9 µg/mL) | 200 | 1.3 - 9.5 | 81.7 (≈ 25 µg/mL) | 20.4 (≈ 6.24 µg/mL) | 81.7 (≈ 25 µg/mL) | 163 (≈ 49.9 µg/mL) | 50 | 163 (≈ 49.9 µg/mL) | 163 (≈ 49.9 µg/mL) | 163 (≈ 49.9 µg/mL) | 81.7 (≈ 25 µg/mL) | 4.1 | 163 (≈ 49.9 µg/mL) | 163 (≈ 49.9 µg/mL) | 163 (≈ 49.9 µg/mL) |
| CN(C)C(=S)SC(=S)N1CCCC1 | 26.7 (≈ 6.26 µg/mL) | 115 | 1.5 - 3.8 | 53.4 (≈ 12.5 µg/mL) | 26.7 (≈ 6.26 µg/mL) | 107 (≈ 25 µg/mL) | 53.4 (≈ 12.5 µg/mL) | 29 | 53.4 (≈ 12.5 µg/mL) | 214 (≈ 50.1 µg/mL) | 53.4 (≈ 12.5 µg/mL) | 53.4 (≈ 12.5 µg/mL) | 3.09 | 107 (≈ 25 µg/mL) | 53.4 (≈ 12.5 µg/mL) | 107 (≈ 25 µg/mL) |
| CN(C)C(=S)SC(=S)N1CCN(C(=S)NC2CCCCC2)CC1 | > 128 | > 161 | 1.3 - 11.2 | > 128 | 32 (≈ 12.5 µg/mL) | 63.9 (≈ 25 µg/mL) | 128 (≈ 50 µg/mL) | > 79 | > 128 | > 128 | 128 (≈ 50 µg/mL) | > 128 | > 5 | > 128 | > 128 | 128 (≈ 50 µg/mL) |
| CN(C)C(=S)SC(=S)N1CCN(C(=S)NCCc2ccccc2)CC1 | > 121 | > 83 | 1.3 - 11.2 | > 121 | 60.5 (≈ 25 µg/mL) | 242 (≈ 99.9 µg/mL) | > 121 | > 20 | > 121 | > 121 | > 121 | > 121 | > 5 | > 121 | > 121 | > 121 |
| CCCCNC(=S)N1CCN(C(=S)SC(=S)N(C)C)CC1 | > 137 | 41 | 1.3 - 11.2 | > 137 | 68.5 (≈ 25 µg/mL) | 137 (≈ 49.9 µg/mL) | 137 (≈ 49.9 µg/mL) | 20 | > 137 | > 137 | 137 (≈ 49.9 µg/mL) | > 137 | 2.84 | 137 (≈ 49.9 µg/mL) | > 137 | 137 (≈ 49.9 µg/mL) |
| CN(C)C(=S)SC(=S)N1CCCCCC1 | 11.9 (≈ 3.12 µg/mL) | > 52 | 1.5 - 3.8 | 23.9 (≈ 6.26 µg/mL) | 95.4 (≈ 25 µg/mL) | 191 (≈ 50.1 µg/mL) | 23.9 (≈ 6.26 µg/mL) | > 26 | 11.9 (≈ 3.12 µg/mL) | 47.7 (≈ 12.5 µg/mL) | 23.9 (≈ 6.26 µg/mL) | 47.7 (≈ 12.5 µg/mL) | > 5 | 23.9 (≈ 6.26 µg/mL) | 23.9 (≈ 6.26 µg/mL) | 23.9 (≈ 6.26 µg/mL) |
| CN(C)C(=S)SC(=S)N1CCN(C(=S)NCc2ccccc2)CC1 | > 125 | > 40 | 1.3 - 11.2 | > 125 | 125 (≈ 50 µg/mL) | 251 (≈ 99.9 µg/mL) | 125 (≈ 50 µg/mL) | > 20 | > 125 | > 125 | 125 (≈ 50 µg/mL) | > 125 | > 5 | > 125 | > 125 | > 125 |
| CN1CCN(C(=S)SC(=S)N(C)C)CC1 | 95 (≈ 25 µg/mL) | 26 | 1.3 - 9.5 | 47.5 (≈ 12.5 µg/mL) | 47.5 (≈ 12.5 µg/mL) | 95 (≈ 25 µg/mL) | 95 (≈ 25 µg/mL) | 12 | 190 (≈ 50.1 µg/mL) | 190 (≈ 50.1 µg/mL) | 95 (≈ 25 µg/mL) | 95 (≈ 25 µg/mL) | 1.22 | 95 (≈ 25 µg/mL) | 190 (≈ 50.1 µg/mL) | 190 (≈ 50.1 µg/mL) |
| CN(C)C(=S)SC(=S)N1CCCCC1 | 25.2 (≈ 6.26 µg/mL) | > 200 | 1.5 - 3.8 | 50.4 (≈ 12.5 µg/mL) | 25.2 (≈ 6.26 µg/mL) | 101 (≈ 25 µg/mL) | 101 (≈ 25 µg/mL) | > 50 | 50.4 (≈ 12.5 µg/mL) | 202 (≈ 50.1 µg/mL) | 101 (≈ 25 µg/mL) | 50.4 (≈ 12.5 µg/mL) | > 5 | 101 (≈ 25 µg/mL) | 50.4 (≈ 12.5 µg/mL) | 101 (≈ 25 µg/mL) |
| COc1ccccc1N1CCN(C(=S)SC(=S)N(C)C)CC1 | > 140 | 15 | 1.3 - 9.5 | 70.2 (≈ 25 µg/mL) | 281 (≈ 99.9 µg/mL) | 702 (≈ 250 µg/mL) | 140 (≈ 49.9 µg/mL) | 6 | > 140 | > 140 | 140 (≈ 49.9 µg/mL) | 140 (≈ 49.9 µg/mL) | 4.33 | > 140 | > 140 | 70.2 (≈ 25 µg/mL) |
| CCN(CC)C(=S)SC(=S)N(C)C | > 212 | > 94 | 1.5 - 3.8 | 53 (≈ 12.5 µg/mL) | 53 (≈ 12.5 µg/mL) | 106 (≈ 25 µg/mL) | 26.5 (≈ 6.26 µg/mL) | > 47 | > 212 | 106 (≈ 25 µg/mL) | 26.5 (≈ 6.26 µg/mL) | 106 (≈ 25 µg/mL) | > 5 | 53 (≈ 12.5 µg/mL) | > 212 | 26.5 (≈ 6.26 µg/mL) |
